# dFosB act = mouse delta FosB homodimer activation. activation, % at 25 µM. purified delta FosB, TAMRA-CDK5 oligo fluorescence polarization; percent of positive-control signal above neutral wells. AID 493131. P13346. hit rate 0.99% among 340,000;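 active = mean activation above about 17%, with every replicate also reaching it, limit read from the data, passing the limit was not always enough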
# Target sequence (P13346 whole entry, looked up): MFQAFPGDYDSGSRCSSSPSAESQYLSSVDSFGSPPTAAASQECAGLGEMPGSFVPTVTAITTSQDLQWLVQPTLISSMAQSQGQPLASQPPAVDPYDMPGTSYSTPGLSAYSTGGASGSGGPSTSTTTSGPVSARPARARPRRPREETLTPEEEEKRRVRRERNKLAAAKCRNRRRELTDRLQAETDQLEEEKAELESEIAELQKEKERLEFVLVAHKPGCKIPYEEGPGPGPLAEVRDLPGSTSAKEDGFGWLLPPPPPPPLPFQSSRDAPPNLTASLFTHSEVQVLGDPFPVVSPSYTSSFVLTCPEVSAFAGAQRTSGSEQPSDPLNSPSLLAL
# S100A4 inh HTS = inhibitors of human S100A4 binding to myosin IIA peptide. hit rate 0.14% among 360,000. S100A4/TAMRA-MyoIIA peptide fluorescence polarization. inhibition, % at 10.7 µM. AID 652163. P26447;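 active = mean inhibition of at least 70% across replicates, with every replicate also reaching that level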
# Target sequence (P26447 whole entry, looked up): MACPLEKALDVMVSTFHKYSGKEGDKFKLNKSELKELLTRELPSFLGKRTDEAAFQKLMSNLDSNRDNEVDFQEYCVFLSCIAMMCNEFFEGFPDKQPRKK
#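 Material: S100A4 monomer protein | Medium: HEPES pH 7.2 with CaCl2, KCl, NaCl, DTT, Triton | Reagent: Labelled myosin peptide probe, 5 nM | Doses: One dose per compound | Times: 5 min incubation before reading | Benchmarks: Neutral control DMSO, positive control TFP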
# Statin myotox sup = suppressors of simvastatin-induced myotoxicity in C2C12 myotubes | ATP luminescence, 48 h; scaled: DMSO 0, geranylgeraniol control 100 | rescue of ATP level, % at 7.49 µM | hit rate 0.78% among 330,000;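 active = mean ATP rescue above about 67%, or every replicate alone reaching that limit, limit read from the data, passing the limit was not always enough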;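 note: myotubes were challenged with 10 µM simvastatin during compound exposure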
# CAL PDZ FP-1 = inhibitors of human CAL PDZ peptide binding; inhibition, % at 20 µM; AID 504414; purified CAL PDZ, TMR-peptide fluorescence polarization, 1 h; Q9HD26; hit rate 0.02% among 330,000;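 active = highest replicate inhibition of at least 40%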;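 note: plate controls were DMSO neutral control wells for no effect and unlabeled competitor peptide control wells for full effect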
#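 System: purified tagged CAL PDZ domain construct (CerCALP). Schedule: 1 h incubation at room temperature before polarization reading. Medium: 25 mM sodium phosphate pH 7.4, 150 mM NaCl, TCEP, IgG, Thesit. Read-out: percent inhibition from loss of millipolarization. Measured by: FP readout, S and P plane fluorescence. Probe or stimulus: fluorescent TMR peptide probe.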
# CAL PDZ FP-2 = inhibitors of human CAL PDZ peptide binding; inhibition, % at 24.9 µM; purified CAL PDZ, TMR-peptide fluorescence polarization, 1 h; AID 602252; hit rate 0.92% among 300,000;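 active = mean inhibition of at least 30% with at least half of replicates also reaching 30%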;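 note: 0% = DMSO neutral control and 100% = excess unlabeled competitor peptide PRC23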
# CDK5 inh = inhibitors of human CDK5/p35 kinase; hit rate 0.01% among 330,000; AID 488839; inhibition, % at 10 µM; Recombinant CDK5/p35, ADP-Glo luminescence, 60 min;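 active = highest replicate inhibition of at least 50% and at least 75% of replicates reaching 50%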;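 note: plate controls were DMSO neutral control for no effect and GW8510 at 10 µM for full effect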
# * marks the source's active call; other numbers are inactive results; ? = inconclusive; / = no result shown. Rows were chosen to be rich in hits. Some 2% of all compounds tested hit in one or more screens of this group.
SMILES,dFosB act,S100A4 inh HTS,Statin myotox sup,CAL PDZ FP-1,CAL PDZ FP-2,CDK5 inh
CC(C)C[C@H]1CN(CCCC[C@@H]2CNC(=O)C(=O)N2Cc2ccccc2)C(=O)C(=O)N1Cc1ccccc1,/,90*,/,/,/,/
C[C@H](CO)N1C[C@H](C)[C@H](CN(C)Cc2ccc(C(=O)Nc3ccccc3N)cc2)Oc2c(NC(=O)C3CCOCC3)cccc2C1=O,/,4,-5,/,/,/
S=C1NC2(CCCCCC2)N=C1c1ccccc1,-5,2,-6,-1,6,-3
COc1ccc(C(=O)N2CCc3cc(OC)c(OC)cc3C2)cc1OC,-4,/,122*,-1,-4,-3
CC(C)N1CCN(c2ccncc2S(=O)(=O)N2CCCCC2)CC1,/,1,/,/,/,/
O=C(O)Cc1sc(-c2ccccc2)nc1-c1ccc(Cl)cc1,/,0,8,/,/,/
CCSc1nnc(NC(=O)c2c(-c3ccccc3Cl)noc2C)s1,0,/,126*,0,/,-1
COc1ccc(/C=C/C(=O)NC(=S)Nc2ccc(S(=O)(=O)N=C(N)N)cc2)cc1OC,63*,5,4,-1,-3,1
Cc1ccc2nc(C(F)(F)F)c(C#N)c(N)c2c1,-5,8,?,-2,/,95*
O=C(NCCC1=CCCCC1)C1COc2ccccc2O1 (stereo unspecified),0,/,146*,0,11,-1
Cc1ccccc1NC(=O)N(C)[C@H]1C[C@H]2c3[nH]c4c(-c5ccccc5)cccc4c3CCN2C(=O)[C@H]1[C@H](C)O,/,-4,/,/,/,/
COc1ccc(C)cc1S(=O)(=O)N1CCC2(CC1)OCCN2S(=O)(=O)c1ccccc1,-9,-1,14,-1,1,-1
C[C@@H]1CN([C@H](C)CO)C(=O)c2cccc(NS(C)(=O)=O)c2O[C@@H]1CN(C)CC1CC1,/,126*,-27,/,/,/
COc1cc(/C=C/c2ccc(O)cc2)cc(OC)c1,-5,-3,12,-1,3,0
O=C(CSc1nc2ccc(N3CCOCC3)cc2c(=O)n1CCc1ccccc1)NCC1CCCO1 (stereo unspecified),-19,-3,/,-3,68*,0
Cc1cc(C)c(OCCCCN(C)Cc2ccccc2)c(C)c1,-1,-3,-27,0,-1,-1
O=C(NC1CCCC1)c1ccc(CS(=O)(=O)c2ccc(Cl)cc2)o1,-7,0,-25,-2,70*,-1
CCc1sc(NC(=O)COC)nc1-c1ccccc1,1,/,12,0,-5,0
Cc1ccc(C(=O)Nc2cccc([N+](=O)[O-])c2)cc1S(=O)(=O)Nc1cccc(C(=O)O)c1,-4,-1,/,-1,-1,-2
Cc1cc(C(=O)Nc2cccc3c2O[C@H](CN(C)Cc2ccccc2)[C@@H](C)CN([C@@H](C)CO)C3=O)n(C)n1,/,24,-2,/,/,/
O=C(CN1CCCCC1)Nc1ccc(C(F)(F)F)cc1Cl,-3,3,91*,0,-4,1
C/C(=N\NC(=O)CNc1ccccc1Cl)C(C)(C)C,7,/,72*,-1,-1,0
CC(C)C(=O)Nc1nnc(SCc2cccc(F)c2)s1,-9,-4,/,-1,/,-1
CC(C)NC(=O)Nc1ccc2c(c1)C(=O)N([C@H](C)CO)C[C@H](C)[C@@H](CN(C)Cc1ccc3c(c1)OCO3)O2,/,-29,5,/,/,/
CC(NC(=O)C(=O)N/N=C\c1ccc([N+](=O)[O-])cc1)c1ccccc1 (stereo unspecified),3,-5,/,0,40*,-4
SMILES,dFosB act,S100A4 inh HTS,Statin myotox sup,CAL PDZ FP-1,CAL PDZ FP-2,CDK5 inh
O=C(Nc1ccc(F)c(F)c1)C1CCCN(S(=O)(=O)c2cnc[nH]2)C1 (stereo unspecified),-1,/,97*,0,/,1
C/C(=N\NC(=O)c1nnn(-c2nonc2N)c1-c1ccc2c(c1)OCO2)c1ccc(F)cc1,13,-51,-64,0,7,0
CCC(C)(C(=O)NC1CCCCC1)N(C(=O)CC1NC(=O)NC1=O)c1c(C)n(C)n(-c2ccccc2)c1=O (stereo unspecified),-4,-3,8,-2,34*,0
CC(C)C(=O)Nc1ccc2c(c1)nc(CCN1CCCCC1)n2C,-3,2,-4,1,21,1
CC[C@H](C)Cc1cn([C@@H](CCCN=C(NC(=O)OC(C)(C)C)NC(=O)OC(C)(C)C)C(=O)NCCCCCCCCCCC(=O)N2CCN(C(=O)OC(C)(C)C)CC2)nn1,33*,/,-43,-1,-4,0
CSc1nc2nc3c(c(=O)n2[nH]1)CCCC3,-4,/,119*,-2,-2,1
COc1ccc(CC2CCOC2=O)cc1 (stereo unspecified),7,/,2,0,62*,-1
C[C@H](CO)N1C[C@H](C)[C@@H](CN(C)Cc2ccc(Oc3ccccc3)cc2)Oc2ccc(NC(=O)Cc3cn(C)c4ccccc34)cc2CC1=O,/,/,114*,/,/,/
Cc1csc(NC(=O)CN2C(=O)COc3ccc(Cl)cc32)n1,29*,2,8,-3,-1,-1
N#C[C@@H]1[C@@H](c2ccccc2)[C@@H](CO)N1S(=O)(=O)c1ccc(-c2ccccc2)cc1,/,15,5,/,/,/
Cc1ccc(-c2ccc(SCC(=O)Nc3cc(C)on3)nn2)cc1,-2,-3,/,-2,0,0
Cc1ccc(S(=O)(=O)Cn2nnnc2C(c2ccccc2)N2CCN(c3ccccc3)CC2)cc1 (stereo unspecified),-10,/,-12,-1,-1,0
Cc1ccc(-c2noc(CCCOc3ccc(Cl)cc3Cl)n2)cc1,-2,/,6,1,0,1
CCOCCCNC(=O)c1cc2cc3cc(OC)ccc3nc2o1,-23,-2,-15,-1,6,1
N#C/C(C(=O)NCc1ccco1)=C1/SC(Cc2ccc(F)cc2)C(=O)N1c1ccccc1 (stereo unspecified),2,/,87*,0,-3,0
Cc1ccccc1Nc1ccc2nonc2c1[N+](=O)[O-],1,4,7,/,-13,1
O=C(N[C@H]1CC[C@@H](CCNS(=O)(=O)c2cccc(Cl)c2)O[C@@H]1CO)c1ccc(F)cc1,/,12,-2,/,/,/
COc1cccc(OCCOc2ccc(/C=C3\C(=N)N4N=C(S(C)(=O)=O)SC4=NC3=O)cc2OC)c1,-29,1,7,-5,55*,2
COc1ccccc1NC(=O)N1CC(=O)N2[C@H](CO)[C@H](c3ccc(-c4ccc(F)cc4)cc3)[C@@H]2C1,/,110*,/,/,/,/
O=C(O)Cc1sc(-c2ccc(Cl)cc2)nc1-c1ccccc1,-4,/,/,-1,54*,0
O=C(Cn1nc(C(=O)O)c2ccccc2c1=O)Nc1cccc(S(=O)(=O)N2CCOCC2)c1,-19,-11,10,-1,/,-2
CCCCc1c(O)nc(SCC(=O)NCC2CCCO2)[nH]c1=O (stereo unspecified),3,/,94*,-1,-6,-1
Cc1cccc(OCC(=O)N2CCCc3ccccc32)c1,-5,-6,/,11,71*,1
Cn1c(=O)c2nc(-c3ccccc3)c(-c3ccccc3)nc2n(C)c1=O,0,-3,/,-6,66*,1
COc1cc(-c2noc(CCCC(=O)Nc3ccc(C(N)=O)cc3)n2)cc(OC)c1OC,/,-3,/,/,/,/
O=S(=O)(c1ccccc1)c1ccc(NCc2ccco2)cc1,-6,/,-6,/,2,0

# Screening data from PubChem.
